Experimental data as given in ChEMBL document CHEMBL1144707, “Antiparasitic, antineuroinflammatory, and cytotoxic polyketides from the marine sponge Plakortis angulospiculatus collected in Brazil” (J Nat Prod, 2008).
In brackets after ≈: the same amount, converted by molar mass.

Tested on: HCT-8
Test: Cytotoxicity against human HCT8 cells
Type: functional, cell-based
Settings: not given

| SMILES | IC50 [µg/mL] |
| --- | --- |
| CC/C=C/[C@H](CC)C[C@]1(CC)C=C(CC)/C(=C/C(=O)OC)O1 | 7.2 (≈ 23.5 µM) |
| CCCC[C@H](CC)C[C@]1(CC)C=C(CC)/C(=C\C(=O)OC)O1 | 8 (≈ 25.9 µM) |
| CC/C=C/[C@H](CC)C[C@@]1(C)C[C@@H](CC)[C@@H](CC(=O)OC)OO1 [PLAKORTIN] | 3 (≈ 9.6 µM) |
| CC/C=C/[C@H](CC)C[C@]1(C)C=C(CC)/C(=C/C(=O)OC)O1 [SPONGOSORITIN A] | > 25 |

Tested on: not listed separately
Test: Selectivity index, ratio of IC50 for human macrophages to IC50 for antileishmanial activity against Leishmania chagasi intracellular amastigotes
Type: functional
Settings: not given
Procedure, shortened: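 Ratio of macrophage cytotoxicity IC50 (MTT, 48 h) to IC50 against L. chagasi intracellular amastigotes.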

| SMILES | Selectivity index |
| --- | --- |
| CC/C=C/[C@H](CC)C[C@]1(CC)C=C(CC)/C(=C/C(=O)OC)O1 | 18.6 |
| CCCC[C@H](CC)C[C@]1(CC)C=C(CC)/C(=C\C(=O)OC)O1 | 9.2 |
| CC/C=C/[C@H](CC)C[C@]1(C)C=C(CC)/C(=C/C(=O)OC)O1 [SPONGOSORITIN A] | 9.6 |

Tested on: not listed separately
Test: Selectivity index, ratio of mouse peritoneal macrophages to Antitrypanosomal activity against Trypanosoma cruzi Y
Settings: not given

| SMILES | Selectivity index |
| --- | --- |
| CC/C=C/[C@H](CC)C[C@]1(CC)C=C(CC)/C(=C/C(=O)OC)O1 | 1.8 |
| CCCC[C@H](CC)C[C@]1(CC)C=C(CC)/C(=C\C(=O)OC)O1 | 1 |
| CC/C=C/[C@H](CC)C[C@]1(C)C=C(CC)/C(=C/C(=O)OC)O1 [SPONGOSORITIN A] | 1.15 |

Tested on: HL-60
Test: Cytotoxicity against human HL60 cells
Type: functional, cell-based
Settings: not given

| SMILES | IC50 [µg/mL] |
| --- | --- |
| CC/C=C/[C@H](CC)C[C@]1(CC)C=C(CC)/C(=C/C(=O)OC)O1 | 8.6 (≈ 28.1 µM) |
| CCCC[C@H](CC)C[C@]1(CC)C=C(CC)/C(=C\C(=O)OC)O1 | 15.2 (≈ 49.3 µM) |
| CC/C=C/[C@H](CC)C[C@@]1(C)C[C@@H](CC)[C@@H](CC(=O)OC)OO1 [PLAKORTIN] | 13.3 (≈ 42.6 µM) |
| CC/C=C/[C@H](CC)C[C@]1(C)C=C(CC)/C(=C/C(=O)OC)O1 [SPONGOSORITIN A] | > 25 |

Tested on: not listed separately
Test: Antiinflammatory activity in rat neonatal brain microglia cells assessed as phorbol 12-myristate 13-acetate-stimulated thromboxane B2 release
Type: functional, cell-based
Settings: not given
Procedure, shortened: (§1)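 Rat neonatal brain microglia, 2 × 10^5 cells per well, primed with E. coli LPS (0.3 ng/mL) for 17 h at 35.9 °C in 5% CO2. Cells were washed with HBSS, exposed to compounds (0.1–10 µM) or DMSO vehicle for 15 min, then stimulated with PMA (1 µM) for 70 min. O2-, TXB2 and LDH release were measured, duplicates, two independent experiments. IC50 for O2- and TXB2. LDH50 is the concentration giving 50% of the LDH release seen with 0.1% Triton X-100.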

| IC50 [µM] | SMILES |
| --- | --- |
| > 10 | CC/C=C/[C@H](CC)C[C@]1(CC)C=C(CC)/C(=C/C(=O)OC)O1 |
| > 10 | CCCC[C@H](CC)C[C@]1(CC)C=C(CC)/C(=C\C(=O)OC)O1 |
| > 10 | CC/C=C/[C@H](CC)C[C@]1(C)C=C(CC)/C(=C/C(=O)OC)O1 [SPONGOSORITIN A] |

| SMILES | IC50 [µM] |
| --- | --- |
| CC/C=C/[C@H](CC)C[C@@]1(C)C[C@@H](CC)[C@@H](CC(=O)OC)OO1 [PLAKORTIN] | > 1 |

Tested on: MDA-MB-435
Test: Cytotoxicity against human MDA-MB-435 cells
Type: functional, cell-based
Settings: not given

| SMILES | IC50 [µg/mL] |
| --- | --- |
| CC/C=C/[C@H](CC)C[C@]1(CC)C=C(CC)/C(=C/C(=O)OC)O1 | 9.6 (≈ 31.3 µM) |
| CCCC[C@H](CC)C[C@]1(CC)C=C(CC)/C(=C\C(=O)OC)O1 | 6.5 (≈ 21.1 µM) |
| CC/C=C/[C@H](CC)C[C@@]1(C)C[C@@H](CC)[C@@H](CC(=O)OC)OO1 [PLAKORTIN] | 10.4 (≈ 33.3 µM) |
| CC/C=C/[C@H](CC)C[C@]1(C)C=C(CC)/C(=C/C(=O)OC)O1 [SPONGOSORITIN A] | > 25 |

Tested on: not listed separately
Test: Toxicity in BALB/c mouse erythrocytes assessed as hemolysis at 6.25 ug/ml after 2 hrs
Type: cell-based, Erythrocyte
Settings: read-out: Activity
Procedure, shortened: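 A 3% suspension of BALB/c mouse erythrocytes incubated with compounds for 2 h at 25 °C. Supernatant absorbance read at 550 nm.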

| SMILES | hemolysis at 2 h, 6.25 ug/ml [%] |
| --- | --- |
| CC/C=C/[C@H](CC)C[C@]1(CC)C=C(CC)/C(=C/C(=O)OC)O1 | 7.24 |
| CCCC[C@H](CC)C[C@]1(CC)C=C(CC)/C(=C\C(=O)OC)O1 | 0 |
| CC/C=C/[C@H](CC)C[C@@]1(C)C[C@@H](CC)[C@@H](CC(=O)OC)OO1 [PLAKORTIN] | 0 |
| CC/C=C/[C@H](CC)C[C@]1(C)C=C(CC)/C(=C/C(=O)OC)O1 [SPONGOSORITIN A] | 1.8 |

Tested on: Leishmania chagasi
Test: Antileishmanial activity against Leishmania chagasi intracellular amastigotes infected in hamster macrophages after 48 hrs […]
Type: functional, organism-based
Settings: Leishmania chagasi, 48 h; read-out: IC50
Procedure, shortened: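 Intracellular amastigotes tested in infected macrophages, with pentavalent antimony as standard. Amastigotes were obtained from hamster spleens 60–70 days postinfection. Parasite burden was scored as the mean number of amastigotes per macrophage over 500 cells. Result expressed as IC50.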

| SMILES | IC50 [µg/mL] |
| --- | --- |
| CC/C=C/[C@H](CC)C[C@]1(CC)C=C(CC)/C(=C/C(=O)OC)O1 | 1.6 (≈ 5.22 µM) |
| CCCC[C@H](CC)C[C@]1(CC)C=C(CC)/C(=C\C(=O)OC)O1 | 3.4 (≈ 11 µM) |
| CC/C=C/[C@H](CC)C[C@]1(C)C=C(CC)/C(=C/C(=O)OC)O1 [SPONGOSORITIN A] | 3.1 (≈ 10.6 µM) |

Tested on: Leishmania chagasi
Test: Antileishmanial activity against Leishmania chagasi promastigotes infected in hamster after 48 hrs by MTT assay
Type: functional, organism-based
Settings: not given
Procedure, shortened: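 Promastigotes maintained in M-199 with 10% calf serum and 0.25% hemin at 24 °C, seeded at 1 × 10^6 cells/well. Incubated with 0.488–500 µg/mL for 48 h at 24 °C, pentamidine as standard. Viability by MTT at 570 nm.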

| SMILES | IC50 [µg/mL] |
| --- | --- |
| CC/C=C/[C@H](CC)C[C@]1(CC)C=C(CC)/C(=C/C(=O)OC)O1 | 8.5 (≈ 27.7 µM) |
| CCCC[C@H](CC)C[C@]1(CC)C=C(CC)/C(=C\C(=O)OC)O1 | 3.9 (≈ 12.6 µM) |
| CC/C=C/[C@H](CC)C[C@@]1(C)C[C@@H](CC)[C@@H](CC(=O)OC)OO1 [PLAKORTIN] | 6 (≈ 19.2 µM) |
| CC/C=C/[C@H](CC)C[C@]1(C)C=C(CC)/C(=C/C(=O)OC)O1 [SPONGOSORITIN A] | 2.5 (≈ 8.55 µM) |

Tested on: not listed separately
Test: Antiinflammatory activity in rat neonatal brain microglia cells assessed as drug level causing 50% LDH release
Type: functional, cell-based
Settings: not given
Procedure, shortened: as §1

| IC50 [µM] | SMILES |
| --- | --- |
| > 10 | CC/C=C/[C@H](CC)C[C@]1(CC)C=C(CC)/C(=C/C(=O)OC)O1 |
| > 10 | CCCC[C@H](CC)C[C@]1(CC)C=C(CC)/C(=C\C(=O)OC)O1 |
| > 10 | CC/C=C/[C@H](CC)C[C@]1(C)C=C(CC)/C(=C/C(=O)OC)O1 [SPONGOSORITIN A] |

| SMILES | IC50 [µM] |
| --- | --- |
| CC/C=C/[C@H](CC)C[C@@]1(C)C[C@@H](CC)[C@@H](CC(=O)OC)OO1 [PLAKORTIN] | > 10 |

Tested on: SF-295
Test: Cytotoxicity against human SF295 cells
Type: functional, cell-based
Settings: not given

| SMILES | IC50 [µg/mL] |
| --- | --- |
| CC/C=C/[C@H](CC)C[C@]1(CC)C=C(CC)/C(=C/C(=O)OC)O1 | 11.4 (≈ 37.2 µM) |
| CCCC[C@H](CC)C[C@]1(CC)C=C(CC)/C(=C\C(=O)OC)O1 | 16.8 (≈ 54.5 µM) |
| CC/C=C/[C@H](CC)C[C@@]1(C)C[C@@H](CC)[C@@H](CC(=O)OC)OO1 [PLAKORTIN] | 9.8 (≈ 31.4 µM) |
| CC/C=C/[C@H](CC)C[C@]1(C)C=C(CC)/C(=C/C(=O)OC)O1 [SPONGOSORITIN A] | > 25 |

Tested on: Trypanosoma cruzi
Test: Antitrypanosomal activity against Trypanosoma cruzi Y infected in […] LLC-MK2 cells after 24 hrs by MTT assay
Type: functional, organism-based
Settings: LLC-MK2, 24 h
Procedure, shortened: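 Free trypomastigotes (Y strain) from LLC-MK2 cultures, seeded at 1 × 10^6 cells/well. Incubated up to 100 µg/mL for 24 h at 37 °C in 5% CO2, benznidazole as standard. Viability by MTT conversion, formazan extracted with 10% SDS for 18 h at 24 °C. IC50 in µg/mL.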

| IC50 [µg/mL] | SMILES |
| --- | --- |
| 16.5 (≈ 53.8 µM) | CC/C=C/[C@H](CC)C[C@]1(CC)C=C(CC)/C(=C/C(=O)OC)O1 |
| 31.6 (≈ 102 µM) | CCCC[C@H](CC)C[C@]1(CC)C=C(CC)/C(=C\C(=O)OC)O1 |
| 25.7 (≈ 87.9 µM) | CC/C=C/[C@H](CC)C[C@]1(C)C=C(CC)/C(=C/C(=O)OC)O1 [SPONGOSORITIN A] |

Tested on: not listed separately
Test: Cytotoxicity against human macrophages after 48 hrs by MTT assay
Type: cell-based, Macrophage
Settings: Homo sapiens, Macrophage, 48 h; read-out: IC50

| SMILES | IC50 [µg/mL] |
| --- | --- |
| CC/C=C/[C@H](CC)C[C@]1(CC)C=C(CC)/C(=C/C(=O)OC)O1 | 30.2 (≈ 98.5 µM) |
| CCCC[C@H](CC)C[C@]1(CC)C=C(CC)/C(=C\C(=O)OC)O1 | 31.6 (≈ 102 µM) |
| CC/C=C/[C@H](CC)C[C@@]1(C)C[C@@H](CC)[C@@H](CC(=O)OC)OO1 [PLAKORTIN] | 4.7 (≈ 15 µM) |
| CC/C=C/[C@H](CC)C[C@]1(C)C=C(CC)/C(=C/C(=O)OC)O1 [SPONGOSORITIN A] | 29.8 (≈ 102 µM) |

Tested on: not listed separately
Test: Antiinflammatory activity in rat neonatal brain microglia cells assessed as phorbol 12-myristate 13-acetate-stimulated superoxide release
Type: functional, cell-based
Settings: not given
Procedure, shortened: as §1

| IC50 [µM] | SMILES |
| --- | --- |
| > 10 | CC/C=C/[C@H](CC)C[C@]1(CC)C=C(CC)/C(=C/C(=O)OC)O1 |
| > 10 | CCCC[C@H](CC)C[C@]1(CC)C=C(CC)/C(=C\C(=O)OC)O1 |
| > 10 | CC/C=C/[C@H](CC)C[C@]1(C)C=C(CC)/C(=C/C(=O)OC)O1 [SPONGOSORITIN A] |

| SMILES | IC50 [µM] |
| --- | --- |
| CC/C=C/[C@H](CC)C[C@@]1(C)C[C@@H](CC)[C@@H](CC(=O)OC)OO1 [PLAKORTIN] | > 1 |
